Measured values gathered from unrelated publications.
pIC50, pKi: −log10 of the molar value.
Target: Carbonic anhydrase 2 (CA2, Homo sapiens, UniProt P00918)
Observed: enzyme activity
Action: inhibitor

technique | pH | endpoint | value | Compound
stopped-flow |  | pKi | 7.01 | NS(=O)(=O)c1cnc(NC(=O)CCc2ccccc2)s1
absorbance | pH 7.4 | pIC50 | 4.82 | O=C(O)COCCN1CCN(C(c2ccccc2)c2ccc(Cl)cc2)CC1 (stereo not drawn)
stopped-flow |  | pKi | 7.53 | CC1CCCCC1CC(=O)Nc1nnc(S(N)(=O)=O)s1 (stereo not drawn)
absorbance |  | pIC50 | 5.89 | O=C(O)c1ccc(Nc2nc(-c3cc4cc(Br)ccc4oc3=O)cs2)cc1
absorbance |  | pIC50 | 6.24 | COc1ccc(NC(=S)N/N=C/c2ccc(N3CCC(O)CC3)cc2)cc1
absorbance | pH 7.4 | pIC50 | 4.84 | Cc1cncc(CN2CCC(=C3c4ccc(Cl)cc4CCc4cccnc43)CC2)c1
absorbance |  | pIC50 | 6.57 | OC1CCN(c2ccc(/C=N/NC(=S)Nc3cccc(Cl)c3Cl)cc2)CC1
stopped-flow |  | pKi | 7.59 | Cc1ccccc1C(=O)Nc1nnc(S(N)(=O)=O)s1
absorbance |  | pIC50 | 6.30 | OC1CCN(c2ccc(/C=N/NC(=S)Nc3ccccc3)cc2)CC1
absorbance | pH 7.4 | pIC50 | 4.69 | Cn1cnc([N+](=O)[O-])c1Sc1ncnc2nc[nH]c12
absorbance |  | pIC50 | 6.59 | OC1CCN(c2ccc(/C=N/NC(=S)Nc3ccc(F)cc3)cc2)CC1
absorbance | pH 7.4 | pIC50 | 4.93 | O=c1[nH]c(=O)n([C@H]2C[C@H](O)[C@@H](CO)O2)cc1/C=C/Br
absorbance |  | pIC50 | 6.43 | OC1CCN(c2ccc(/C=N/NC(=S)NCc3ccc(Cl)cc3)cc2)CC1
absorbance | pH 7.4 | pIC50 | 4.90 | OC(Cn1cncn1)(Cn1cncn1)c1ccc(F)cc1F
stopped-flow |  | pKi | 7.43 | Cc1cccc(CC(=O)Nc2nnc(S(N)(=O)=O)s2)c1
